Calls of active or inactive are those of the source. No cut-off for these calls is given here.
Legend:
[1] = target: T1, Neutrophil elastase (Homo sapiens) (UniProt P08246); assay: Inhibition of human leucocyte elastase at 20 ug/mL
T1 sequence (whole entry): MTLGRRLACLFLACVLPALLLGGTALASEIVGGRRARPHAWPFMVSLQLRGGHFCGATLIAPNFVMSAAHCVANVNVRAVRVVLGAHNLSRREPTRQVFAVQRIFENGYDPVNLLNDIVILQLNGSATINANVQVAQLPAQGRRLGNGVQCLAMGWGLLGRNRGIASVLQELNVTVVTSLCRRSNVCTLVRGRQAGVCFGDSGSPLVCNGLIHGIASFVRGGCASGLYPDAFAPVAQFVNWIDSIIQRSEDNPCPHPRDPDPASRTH
Summary of the method: (§1)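 Human leukocyte elastase at 40 nM in reaction, with substrate Suc-Ala-Pro-Ala-AMC. A commercial elastase inhibitor serves as control. 50 mM Tris-HCl pH 7.2 with 15% glycerol, 60 min at 37 °C. Fluorescence read at 370/460 nm. Compounds are added from 10 mg/mL DMSO stock. Quenching is assessed on free AMC in the assay buffer.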

[2] = target: Plasminogen (Homo sapiens) (UniProt P00747); assay: Inhibition of human plasmin at 20 ug/mL
Summary of the method: (§2)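 Plasmin from human plasma, 165 pM in reaction, with fluorogenic H-Ala-Phe-Lys-AMC. α2-Antiplasmin serves as the control inhibitor. Run in 50 mM Tris-HCl pH 7.2, 15% glycerol, 60 min at 37 °C. Read-out is AMC fluorescence at ex/em 370/460 nm. Compounds come from 10 mg/mL DMSO stock. Quenching is checked with free AMC in the same buffer.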

[3] = target: T2, Chymotrypsin-C (Homo sapiens) (UniProt Q99895); assay: Inhibition of human Serine protease chymotrypsin at 20 ug/mL
T2 sequence (whole entry): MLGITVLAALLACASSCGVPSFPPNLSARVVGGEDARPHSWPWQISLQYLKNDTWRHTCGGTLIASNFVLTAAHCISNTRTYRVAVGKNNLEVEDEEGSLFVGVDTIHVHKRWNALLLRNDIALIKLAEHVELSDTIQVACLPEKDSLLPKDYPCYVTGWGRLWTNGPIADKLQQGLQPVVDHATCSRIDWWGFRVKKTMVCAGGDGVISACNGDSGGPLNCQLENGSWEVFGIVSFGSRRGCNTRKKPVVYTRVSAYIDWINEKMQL
Summary of the method: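 Fluorogenic substrate Suc-Ala-Ala-Pro-Phe-AMC. Chymostatin serves as the control inhibitor. Reaction in 50 mM Tris-HCl pH 7.2 with 15% glycerol, incubated 60 min at 37 °C. AMC fluorescence is read at ex/em 370/460 nm. Compounds are from DMSO stock, 10 mg/mL. Compound quenching is checked against free AMC in the same buffer.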

[4] = target: T1, Neutrophil elastase (Homo sapiens); assay: Evaluated for percent inhibition of human leucocyte elastase at 20 ug/mL; NA means not active; summary of the method: as §1
[5] = target: Plasminogen (Homo sapiens) (UniProt P00747); assay: Evaluated for percent inhibition of human plasmin at 20 ug/mL; NA means not active; summary of the method: as §2

Plasminogen (Homo sapiens), sequence (P00747 97-580 limits assumed): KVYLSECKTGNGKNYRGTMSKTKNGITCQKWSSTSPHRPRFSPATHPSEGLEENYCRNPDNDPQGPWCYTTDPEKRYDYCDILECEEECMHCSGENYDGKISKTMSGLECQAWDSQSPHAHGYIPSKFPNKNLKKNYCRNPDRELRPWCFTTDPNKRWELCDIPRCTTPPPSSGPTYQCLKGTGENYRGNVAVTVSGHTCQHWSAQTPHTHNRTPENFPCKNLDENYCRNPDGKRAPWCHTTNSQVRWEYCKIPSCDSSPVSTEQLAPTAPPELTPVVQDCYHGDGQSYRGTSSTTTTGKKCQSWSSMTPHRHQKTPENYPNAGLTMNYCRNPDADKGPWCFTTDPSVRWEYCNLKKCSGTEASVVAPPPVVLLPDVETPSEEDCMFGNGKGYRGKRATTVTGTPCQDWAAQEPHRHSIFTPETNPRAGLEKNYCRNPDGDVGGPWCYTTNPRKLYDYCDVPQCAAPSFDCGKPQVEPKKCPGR
Plasminogen (Homo sapiens), sequence (P00747 581-810 limits assumed): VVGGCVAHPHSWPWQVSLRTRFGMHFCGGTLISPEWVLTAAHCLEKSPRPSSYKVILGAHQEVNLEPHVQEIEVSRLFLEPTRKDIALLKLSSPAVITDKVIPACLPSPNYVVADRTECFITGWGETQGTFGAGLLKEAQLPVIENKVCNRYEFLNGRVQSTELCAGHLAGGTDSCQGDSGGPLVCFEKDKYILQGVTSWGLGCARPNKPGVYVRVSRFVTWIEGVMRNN

inhibition [1] [%]	inhibition [2] [%]	inhibition [3] [%]	inhibition [4]	inhibition [5]	SMILES
26	57	77			N#Cc1cccc(NC(=O)N2CCN(C(=O)CN3C(=O)C(=O)c4cc(OC(F)(F)F)ccc43)CC2)c1
74	80	82			O=C1C(=O)N(CC(=O)N2CCN(C(=O)Nc3cccc4ccccc34)CC2)c2ccc(Cl)cc21
94	82	87			CCCCOC(=O)Nc1cccc(NC(=O)NC(=O)N2CCN(C(=O)CN3C(=O)C(=O)c4cc([N+](=O)[O-])ccc43)CC2)c1
79	77	79			O=C1C(=O)N(CC(=O)N2CCN(C(=O)Nc3cccc4ccccc34)CC2)c2ccc(OC(F)(F)F)cc21

Continued, compound first:

SMILES	inhibition [1] [%]	inhibition [2] [%]	inhibition [3] [%]	inhibition [4]	inhibition [5]
O=C(CN1C(=O)C(=O)c2ccccc21)c1ccc(F)cc1	90	89	83		
CC(C)(C)C(=O)CN1C(=O)C(=O)c2ccccc21	51	55	85		
O=C(CN1C(=O)C(=O)c2cc(OC(F)(F)F)ccc21)c1ccc2ccccc2c1	64	86	97		
Cc1ccc(C(=O)CN2C(=O)C(=O)c3ccccc32)cc1	45	84	94		
O=C(CN1C(=O)C(=O)c2ccccc21)c1ccc(Cl)cc1	56	87	89		
NC(=O)CN1C(=O)C(=O)c2ccccc21	3	29	5		
CC(C)C[C@H](NC(=O)[C@@H](NC(=O)N[C@@H](Cc1ccccc1)C(=O)O)C1CCNC(=N)N1)C(=O)N[C@H](C=O)Cc1ccccc1 (stereo partly drawn)			95	inactive	inactive

From ChEMBL document CHEMBL1132805, “Parallel synthesis of isatin-based serine protease inhibitors” (Bioorg Med Chem Lett, 2000)
